# Tests used:
# [1] = target: T1, C-X-C chemokine receptor type 3 (Homo sapiens, UniProt P49682); experiment: Displacement of [125I]I-TAC from human CXCR3 expressed in CHO cells by scintillation proximity assay; type: cell-based
# T1 sequence (P49682 whole entry): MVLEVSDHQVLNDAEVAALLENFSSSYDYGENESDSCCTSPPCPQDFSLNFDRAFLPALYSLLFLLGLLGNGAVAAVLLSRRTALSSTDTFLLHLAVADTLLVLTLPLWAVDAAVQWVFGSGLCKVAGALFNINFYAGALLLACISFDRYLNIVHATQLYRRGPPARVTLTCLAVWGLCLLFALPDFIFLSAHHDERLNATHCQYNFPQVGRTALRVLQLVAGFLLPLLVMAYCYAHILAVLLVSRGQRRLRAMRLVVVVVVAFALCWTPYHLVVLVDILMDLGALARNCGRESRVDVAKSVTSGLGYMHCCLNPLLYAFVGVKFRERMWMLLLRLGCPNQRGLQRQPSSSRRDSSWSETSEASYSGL
# In short: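 Membranes came from CHO cells transfected with human CXCR3. Serial dilutions of inhibitor were incubated for 2 h at room temperature with 125I-labelled I-TAC (CXCL11), the membranes and WGA-coated PVT beads. Binding was read by scintillation proximity.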
# [2] = target: T1, C-X-C chemokine receptor type 3; experiment: Antagonist activity at human CXCR3 expressed in L1.2 cells assessed as inhibition of I-TAC-induced Ca2+ mobilization by FLIPR assay; type: functional, cell-based
# In short: (§1)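 CXCR3-transfected L1.2 mouse pre-B cells were loaded with Fluo-4 and washed. They were pre-incubated with inhibitor for 2 h at room temperature, then stimulated with I-TAC. The transient rise in intracellular Ca2+ was read on a FLIPR.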
# [3] = target: 5-hydroxytryptamine receptor 2C (Homo sapiens, UniProt P28335); experiment: Inhibition of 5HT2C receptor
# Chain of 5-hydroxytryptamine receptor 2C (P28335 whole entry): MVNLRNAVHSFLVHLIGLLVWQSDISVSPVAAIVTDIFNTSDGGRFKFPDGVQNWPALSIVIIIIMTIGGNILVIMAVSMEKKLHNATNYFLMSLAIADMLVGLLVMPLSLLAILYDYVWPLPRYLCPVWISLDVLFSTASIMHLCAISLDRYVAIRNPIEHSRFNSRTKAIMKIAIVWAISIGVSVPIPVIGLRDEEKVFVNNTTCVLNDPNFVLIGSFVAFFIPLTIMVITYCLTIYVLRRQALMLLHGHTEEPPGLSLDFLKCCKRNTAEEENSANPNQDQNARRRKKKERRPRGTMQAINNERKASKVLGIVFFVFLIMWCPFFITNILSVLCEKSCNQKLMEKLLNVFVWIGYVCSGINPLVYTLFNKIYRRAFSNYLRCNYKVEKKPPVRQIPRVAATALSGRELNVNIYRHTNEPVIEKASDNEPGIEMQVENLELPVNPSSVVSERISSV
# [4] = target: 5-hydroxytryptamine receptor 2A (Homo sapiens, UniProt P28223); experiment: Inhibition of 5HT2A receptor
# Chain of 5-hydroxytryptamine receptor 2A (P28223 whole entry): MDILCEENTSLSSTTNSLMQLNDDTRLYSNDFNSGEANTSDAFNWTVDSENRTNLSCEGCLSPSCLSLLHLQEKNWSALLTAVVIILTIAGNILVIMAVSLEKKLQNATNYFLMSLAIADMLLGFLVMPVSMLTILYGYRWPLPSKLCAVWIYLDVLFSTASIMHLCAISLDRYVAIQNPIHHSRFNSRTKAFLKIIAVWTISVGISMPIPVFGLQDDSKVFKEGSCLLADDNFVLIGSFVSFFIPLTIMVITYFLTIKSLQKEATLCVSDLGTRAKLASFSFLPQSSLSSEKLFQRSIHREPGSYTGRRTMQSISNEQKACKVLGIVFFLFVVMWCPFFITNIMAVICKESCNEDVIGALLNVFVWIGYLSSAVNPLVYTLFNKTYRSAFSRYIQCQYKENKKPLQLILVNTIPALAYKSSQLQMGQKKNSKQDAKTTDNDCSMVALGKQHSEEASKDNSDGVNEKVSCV
# Cytochrome P450 2C9 = Cytochrome P450 2C9 (Homo sapiens, UniProt P11712); experiment: Inhibition of CYP2C9; type: ADME
# [5] = target: Alpha-2C adrenergic receptor (Homo sapiens, UniProt P18825); experiment: Inhibition of adrenergic Alpha-2C receptor
# Chain of Alpha-2C adrenergic receptor (P18825 whole entry): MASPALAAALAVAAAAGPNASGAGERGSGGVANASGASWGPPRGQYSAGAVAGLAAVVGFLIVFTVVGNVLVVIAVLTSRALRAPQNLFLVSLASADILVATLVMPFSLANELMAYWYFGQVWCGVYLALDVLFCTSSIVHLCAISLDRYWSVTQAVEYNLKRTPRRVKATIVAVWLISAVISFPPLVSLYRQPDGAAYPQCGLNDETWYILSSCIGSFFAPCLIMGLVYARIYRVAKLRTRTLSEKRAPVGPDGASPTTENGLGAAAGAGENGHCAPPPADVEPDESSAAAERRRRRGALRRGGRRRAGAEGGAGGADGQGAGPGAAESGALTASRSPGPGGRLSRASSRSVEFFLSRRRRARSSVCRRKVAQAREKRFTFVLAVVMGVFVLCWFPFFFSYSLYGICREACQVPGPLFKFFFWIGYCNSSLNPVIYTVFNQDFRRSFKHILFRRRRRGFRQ
# D(3) dopamine receptor = D(3) dopamine receptor (Homo sapiens, UniProt P35462); experiment: Inhibition of dopamine D3 receptor
# Chain of D(3) dopamine receptor (P35462 whole entry): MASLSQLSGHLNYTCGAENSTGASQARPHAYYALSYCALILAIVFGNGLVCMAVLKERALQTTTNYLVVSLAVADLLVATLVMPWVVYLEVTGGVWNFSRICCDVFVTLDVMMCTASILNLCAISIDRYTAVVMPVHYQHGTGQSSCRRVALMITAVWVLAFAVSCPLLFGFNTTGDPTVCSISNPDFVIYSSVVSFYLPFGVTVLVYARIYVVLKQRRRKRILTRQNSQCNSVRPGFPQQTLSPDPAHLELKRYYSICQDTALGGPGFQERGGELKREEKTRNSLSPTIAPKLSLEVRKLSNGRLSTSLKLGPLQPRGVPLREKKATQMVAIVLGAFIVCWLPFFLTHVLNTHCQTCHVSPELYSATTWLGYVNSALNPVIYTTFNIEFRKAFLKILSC
# [6] = target: 5-hydroxytryptamine receptor 6 (Homo sapiens, UniProt P50406); experiment: Inhibition of 5HT6 receptor
# Chain of 5-hydroxytryptamine receptor 6 (P50406 whole entry): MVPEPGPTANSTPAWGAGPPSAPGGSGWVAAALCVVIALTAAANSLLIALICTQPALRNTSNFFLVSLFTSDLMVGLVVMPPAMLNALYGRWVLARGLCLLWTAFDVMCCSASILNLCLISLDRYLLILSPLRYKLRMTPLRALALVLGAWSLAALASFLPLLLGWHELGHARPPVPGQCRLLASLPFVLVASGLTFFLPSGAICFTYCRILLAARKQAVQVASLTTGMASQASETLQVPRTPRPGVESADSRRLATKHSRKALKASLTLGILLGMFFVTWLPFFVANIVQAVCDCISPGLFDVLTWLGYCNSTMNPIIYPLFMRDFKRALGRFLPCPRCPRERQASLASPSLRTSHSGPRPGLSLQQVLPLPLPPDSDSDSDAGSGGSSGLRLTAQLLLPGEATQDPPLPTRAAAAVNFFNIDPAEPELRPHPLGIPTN
# Cytochrome P450 2C19 = Cytochrome P450 2C19 (Homo sapiens, UniProt P33261); experiment: Inhibition of CYP2C19; type: ADME
# [7] = target: T2, C-X-C chemokine receptor type 3 (Mus musculus, UniProt O88410); experiment: Displacement of [125I]I-TAC from mouse CXCR3 expressed in CHO cells by scintillation proximity assay; type: cell-based
# T2 sequence (O88410 whole entry): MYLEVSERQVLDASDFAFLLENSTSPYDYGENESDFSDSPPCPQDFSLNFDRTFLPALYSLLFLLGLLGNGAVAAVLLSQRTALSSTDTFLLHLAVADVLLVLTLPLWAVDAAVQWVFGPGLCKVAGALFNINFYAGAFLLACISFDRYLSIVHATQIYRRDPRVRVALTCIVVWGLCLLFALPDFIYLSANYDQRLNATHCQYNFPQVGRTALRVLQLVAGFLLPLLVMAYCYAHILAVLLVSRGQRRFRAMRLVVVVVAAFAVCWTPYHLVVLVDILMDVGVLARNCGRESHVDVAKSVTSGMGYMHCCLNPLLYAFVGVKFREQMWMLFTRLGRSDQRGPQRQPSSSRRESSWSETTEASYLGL
# [8] = target: 5-hydroxytryptamine receptor 1A (Homo sapiens, UniProt P08908); experiment: Inhibition of 5HT1A receptor
# [9] = target: Voltage-gated inwardly rectifying potassium channel KCNH2 (Homo sapiens, UniProt Q12809); experiment: Inhibition of human ERG
# D(2) dopamine receptor = D(2) dopamine receptor (Homo sapiens, UniProt P14416); experiment: Inhibition of dopamine D2 receptor
# [10] = target: Alpha-2A adrenergic receptor (Homo sapiens, UniProt P08913); experiment: Inhibition of adrenergic alpha2A receptor
# Cytochrome P450 1A2 = Cytochrome P450 1A2 (Homo sapiens, UniProt P05177); experiment: Inhibition of CYP1A2; type: ADME
# D(4) dopamine receptor = D(4) dopamine receptor (Homo sapiens, UniProt P21917); experiment: Inhibition of dopamine D4.4 receptor
# Chain of D(4) dopamine receptor (P21917 whole entry): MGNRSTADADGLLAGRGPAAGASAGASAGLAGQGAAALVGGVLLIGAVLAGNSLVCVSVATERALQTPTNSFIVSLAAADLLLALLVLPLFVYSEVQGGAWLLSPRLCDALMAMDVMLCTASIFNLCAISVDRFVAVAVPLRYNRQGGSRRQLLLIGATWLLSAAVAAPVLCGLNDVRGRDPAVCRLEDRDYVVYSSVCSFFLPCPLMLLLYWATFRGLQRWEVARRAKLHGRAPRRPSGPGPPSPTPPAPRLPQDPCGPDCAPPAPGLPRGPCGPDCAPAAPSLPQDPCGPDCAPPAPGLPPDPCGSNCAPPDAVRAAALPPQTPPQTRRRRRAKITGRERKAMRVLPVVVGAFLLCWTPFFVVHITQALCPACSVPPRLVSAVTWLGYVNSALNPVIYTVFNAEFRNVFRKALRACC
# [11] = target: T2, C-X-C chemokine receptor type 3; experiment: Antagonist activity at mouse CXCR3 expressed in L1.2 cells assessed as inhibition of I-TAC-induced Ca2+ mobilization by FLIPR assay; type: functional, cell-based; in short: as §1
# [12] = Lipophilicity, log P of the compound; type: physicochemical; conditions: octanol/water
# Cytochrome P450 2D6 = Cytochrome P450 2D6 (Homo sapiens, UniProt P10635); experiment: Inhibition of CYP2D6; type: ADME
# Cytochrome P450 3A4 = Cytochrome P450 3A4 (Homo sapiens, UniProt P08684); experiment: Inhibition of CYP3A4; type: ADME
# [13] = Fraction unbound in rat; type: ADME, organism-based; conditions: in vivo
# [14] = target: 5-hydroxytryptamine receptor 7 (Homo sapiens, UniProt P34969); experiment: Inhibition of 5HT7 receptor
# Chain of 5-hydroxytryptamine receptor 7 (P34969 whole entry): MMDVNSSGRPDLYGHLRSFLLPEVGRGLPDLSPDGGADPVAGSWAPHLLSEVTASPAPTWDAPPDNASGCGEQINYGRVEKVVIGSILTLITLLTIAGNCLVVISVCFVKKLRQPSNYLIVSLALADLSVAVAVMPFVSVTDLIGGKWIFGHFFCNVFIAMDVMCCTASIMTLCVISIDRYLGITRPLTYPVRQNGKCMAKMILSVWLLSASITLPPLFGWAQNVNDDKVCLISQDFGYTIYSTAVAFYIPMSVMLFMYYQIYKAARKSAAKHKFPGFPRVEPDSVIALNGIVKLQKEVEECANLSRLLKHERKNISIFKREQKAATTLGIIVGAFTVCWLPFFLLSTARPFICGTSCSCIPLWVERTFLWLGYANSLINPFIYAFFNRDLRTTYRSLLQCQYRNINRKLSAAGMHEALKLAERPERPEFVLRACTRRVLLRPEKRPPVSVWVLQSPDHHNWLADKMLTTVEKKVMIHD
# [15] = Fraction unbound in human; type: ADME, organism-based; conditions: in vivo
# [16] = target: 5-hydroxytryptamine receptor 2B (Homo sapiens, UniProt P41595); experiment: Inhibition of 5HT2B receptor
# Chain of 5-hydroxytryptamine receptor 2B (P41595 whole entry): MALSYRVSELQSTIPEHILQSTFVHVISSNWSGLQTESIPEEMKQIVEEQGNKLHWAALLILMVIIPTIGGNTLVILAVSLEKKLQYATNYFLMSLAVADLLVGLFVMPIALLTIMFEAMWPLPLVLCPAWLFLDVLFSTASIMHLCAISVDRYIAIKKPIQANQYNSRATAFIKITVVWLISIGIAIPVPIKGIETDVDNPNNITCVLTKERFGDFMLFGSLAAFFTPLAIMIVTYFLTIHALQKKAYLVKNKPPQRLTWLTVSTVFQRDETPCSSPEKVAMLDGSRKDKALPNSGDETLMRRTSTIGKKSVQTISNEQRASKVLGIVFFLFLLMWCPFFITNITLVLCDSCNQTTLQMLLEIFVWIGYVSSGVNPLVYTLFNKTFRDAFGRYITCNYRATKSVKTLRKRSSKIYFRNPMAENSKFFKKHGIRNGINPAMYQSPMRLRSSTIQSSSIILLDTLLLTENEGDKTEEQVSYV
# [17] = Solubility in pH 1.0 buffer; type: physicochemical
# [18] = Inhibition of adrenergic alpha1 receptor
# D(1A) dopamine receptor = D(1A) dopamine receptor (Homo sapiens, UniProt P21728); experiment: Inhibition of dopamine D1 receptor
# Chain of D(1A) dopamine receptor (P21728 whole entry): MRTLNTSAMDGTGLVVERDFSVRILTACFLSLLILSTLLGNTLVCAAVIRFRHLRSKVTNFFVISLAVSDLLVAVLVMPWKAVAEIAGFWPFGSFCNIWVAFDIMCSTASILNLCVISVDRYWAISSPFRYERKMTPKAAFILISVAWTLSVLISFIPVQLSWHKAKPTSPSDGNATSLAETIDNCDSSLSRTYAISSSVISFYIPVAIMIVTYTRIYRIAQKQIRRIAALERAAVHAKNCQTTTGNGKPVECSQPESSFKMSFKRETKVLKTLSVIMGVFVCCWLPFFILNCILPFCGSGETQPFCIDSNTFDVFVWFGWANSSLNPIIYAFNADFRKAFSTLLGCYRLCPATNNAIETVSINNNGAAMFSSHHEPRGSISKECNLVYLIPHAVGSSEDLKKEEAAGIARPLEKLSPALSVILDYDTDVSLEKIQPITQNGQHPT
# [19] = Solubility in pH 6.8 buffer; type: physicochemical
# [20] = target: Beta-1 adrenergic receptor (Homo sapiens, UniProt P08588); experiment: Inhibition of adrenergic beta-1 receptor
# Chain of Beta-1 adrenergic receptor (P08588 whole entry): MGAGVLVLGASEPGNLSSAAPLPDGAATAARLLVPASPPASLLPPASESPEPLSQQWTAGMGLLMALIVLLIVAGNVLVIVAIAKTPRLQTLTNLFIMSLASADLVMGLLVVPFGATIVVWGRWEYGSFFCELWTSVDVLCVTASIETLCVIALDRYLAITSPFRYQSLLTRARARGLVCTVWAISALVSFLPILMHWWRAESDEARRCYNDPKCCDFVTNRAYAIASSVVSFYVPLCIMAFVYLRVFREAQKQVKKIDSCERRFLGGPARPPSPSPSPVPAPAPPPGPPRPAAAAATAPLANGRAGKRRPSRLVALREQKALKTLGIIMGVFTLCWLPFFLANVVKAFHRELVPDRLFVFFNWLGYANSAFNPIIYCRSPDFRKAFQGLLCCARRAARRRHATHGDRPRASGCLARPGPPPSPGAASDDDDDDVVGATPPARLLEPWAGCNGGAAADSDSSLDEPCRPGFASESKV
smiles,measurement,setting,value
CCN(CC)C(=O)[C@@H]1C=C2c3cccc4c3c(cn4C)C[C@H]2N(C(=O)Nc2ccccc2)C1,IC50,[1],0.22 µM
same,IC50,[2],0.06 µM
CCN(CC)C(=O)[C@@H]1CC2c3cccc4[nH]cc(c34)C[C@H]2N(C(=O)Nc2ccccc2)C1 (some centres not stated),IC50,[1],5.3 µM
same,IC50,[2],1.93 µM
CCN(CC)C(=O)[C@@H]1C=C2c3cccc4[nH]cc(c34)C[C@H]2N(C(=O)N(C)c2ccccc2)C1,IC50,[1],> 10 µM
same,IC50,[2],> 10 µM
CCN(CC)C(=O)[C@@H]1C=C2c3cccc4[nH]cc(c34)C[C@H]2N(C(=O)Nc2ccccc2)C1,IC50,[3],> 10 µM
same,IC50,[4],0.75 µM
same,IC50,Cytochrome P450 2C9,> 10 µM
same,IC50,[5],0.215 µM
same,IC50,D(3) dopamine receptor,0.66 µM
same,IC50,[6],9.58 µM
same,IC50,Cytochrome P450 2C19,> 10 µM
same,IC50,[7],0.2 µM
same,IC50,[8],3.6 µM
same,IC50,[9],> 30 µM
same,IC50,D(2) dopamine receptor,1.59 µM
same,IC50,[10],1.93 µM
same,IC50,Cytochrome P450 1A2,> 10 µM
same,IC50,D(4) dopamine receptor,2.65 µM
same,IC50,[11],0.03 µM
same,logP,[12],4.2
same,IC50,Cytochrome P450 2D6,> 10 µM
same,IC50,Cytochrome P450 3A4,> 10 µM
same,fraction unbound,[13],0.02
same,IC50,[14],> 10 µM
same,fraction unbound,[15],0.01
same,IC50,[1],0.054 µM
same,IC50,[16],2.47 µM
same,solubility,[17],5 µg/mL
same,IC50,[2],0.018 µM
same,IC50,[18],4.03 µM
same,IC50,D(1A) dopamine receptor,4.9 µM
same,solubility,[19],5 µg/mL
same,IC50,[20],5.76 µM
CCN(CC)C(=O)[C@@H]1C=C2c3cccc4[nH]cc(c34)C[C@H]2NC1,IC50,[3],1.29 µM
same,IC50,[4],0.006 µM
same,IC50,[5],> 10 µM
same,IC50,D(3) dopamine receptor,> 10 µM
same,IC50,[6],0.016 µM
same,IC50,D(2) dopamine receptor,> 10 µM
same,IC50,[10],> 10 µM
same,IC50,D(4) dopamine receptor,> 10 µM
same,IC50,[14],0.143 µM
same,IC50,[1],> 10 µM
same,IC50,[16],0.054 µM
same,IC50,[18],> 10 µM
same,IC50,D(1A) dopamine receptor,> 10 µM
same,IC50,[20],> 10 µM
CCN(CC)C(=O)[C@@H]1C=C2c3cccc4c3c(cn4Cc3ccccc3)C[C@H]2N(C(=O)Nc2ccccc2)C1,IC50,[1],0.59 µM
same,IC50,[2],0.51 µM
CCN(CC)C[C@@H]1C=C2c3cccc4[nH]cc(c34)C[C@H]2N(C(=O)Nc2ccccc2)C1,IC50,[1],> 10 µM
same,IC50,[2],> 10 µM
CCN(CC)C(=O)[C@@H]1C=C2c3cccc4[nH]cc(c34)C[C@H]2N(C(=O)Nc2ccccc2C)C1,IC50,[1],0.146 µM
same,IC50,[2],0.028 µM
CCN(CC)C(=O)[C@@H]1C=C2c3cccc4[nH]cc(c34)C[C@H]2N(C(=O)Nc2cc(OC)c(OC)c(OC)c2)C1,IC50,[1],3.05 µM
same,IC50,[2],0.564 µM
CCN(CC)C(=O)[C@@H]1C=C2c3cccc4[nH]cc(c34)C[C@H]2N(C(=O)Nc2cccc(C)c2)C1,IC50,[1],0.231 µM
same,IC50,[2],0.045 µM
CCN(CC)C(=O)[C@@H]1C=C2c3cccc4[nH]cc(c34)C[C@H]2N(C(=O)NC2CCCCC2)C1,IC50,[1],0.179 µM
same,IC50,[2],0.078 µM
CCN(CC)C(=O)[C@@H]1C=C2c3cccc4[nH]cc(c34)C[C@H]2N(C(=O)Nc2cccnc2)C1,IC50,[1],0.285 µM
same,IC50,[2],0.067 µM
CCN(CC)C(=O)[C@H]1C=C2c3cccc4[nH]cc(c34)C[C@H]2N(C(=O)Nc2ccccc2)C1,IC50,[1],> 10 µM
CCN(CC)C(=O)[C@@H]1C=C2c3cccc4[nH]cc(c34)C[C@H]2N(C(=O)Nc2ccncc2)C1,IC50,[1],2 µM
same,IC50,[2],6.8 µM
CCN(CC)C(=O)[C@@H]1C=C2c3cccc4[nH]cc(c34)C[C@H]2N(C(=O)Nc2ccc(C)cc2)C1,IC50,[1],0.313 µM
same,IC50,[2],0.1 µM
CCN(CC)C(=O)[C@@H]1C=C2c3cccc4[nH]cc(c34)C[C@H]2N(C(=O)Nc2ccccn2)C1,IC50,[1],0.428 µM
same,IC50,[2],0.062 µM
CCN(CC)C(=O)[C@@H]1C=C2c3cccc4[nH]cc(c34)C[C@H]2N(C(=O)Oc2ccccc2)C1,IC50,[1],0.803 µM
same,IC50,[2],0.809 µM
